Results taken from ChEMBL document CHEMBL1137375, “Design, synthesis, and biological evaluation of new 1,8-naphthyridin-4(1H)-on-3-carboxamide and quinolin-4(1H)-on-3-carboxamide derivatives as CB2 selective agonists” (J Med Chem, 2006).
pEC50, pKi: −log10 of the molar value. Active and inactive are the calls of the source. The calls are words filed in the database; no cut-off is given here.

What was measured:
Cannabinoid receptor 1 [1] = biological target: T1, Cannabinoid receptor 1 (Mus musculus, UniProt P47746); experiment: Displacement of [3H]CP-55940 from CB1 receptor in DBA/J2 mouse brain; format: tissue-based
Cannabinoid receptor 2 = Cannabinoid receptor 2 (Mus musculus, UniProt P47936); experiment: Displacement of [3H]CP-55940 from CB2 receptor in DBA/J2 mouse spleen
Outline: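 Membranes (40-60 µg protein) from mouse brain minus cerebellum (CB1) or spleen (CB2), incubated 1 h at 30 °C with 0.5 nM [3H]CP-55,940 in TME buffer (pH 7.4) with 5 mg/mL BSA. GF/C filtration, scintillation counting. IC50 by nonlinear fit, converted to Ki by Cheng-Prusoff; at least three membrane preparations.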

[2] = biological target: Cannabinoid receptor (Mus musculus) (UniProt P47746+P47936); experiment: Selectivity for DBA/J2 mouse CB2 receptor over CB1 receptor; format: protein assay
[3] = biological target: Cannabinoid receptor 1 (Mus musculus) (UniProt P47746); experiment: (§1) Activity at CB1 receptor assessed as stimulation of [35S]GTP-gamma-S binding in DBA/J2 mouse brain; format: functional; conditions: filed as agonist
Cannabinoid receptor 1 [4] = biological target: T1, Cannabinoid receptor 1; experiment: as §1; format: functional
[5] = biological target: Cannabinoid receptor 1 (Mus musculus) (UniProt P47746); experiment: Activity at CB1 receptor assessed as stimulation of [35S]GTP-gamma-S binding in DBA/J2 mouse brain relative to control; format: functional
Outline: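 Mouse brain (minus cerebellum) P2 membranes, 5-10 µg protein, incubated 60 min at 30 °C in 50 mM Tris-HCl, 3 mM MgCl2, 0.2 mM EGTA, 100 mM NaCl, pH 7.4, 0.1% BSA, with 0.05 nM [35S]GTPγS, 30 µM GDP, compound 1-5000 nM. Filtration, scintillation counting. Nonspecific binding with 10 µM GTPγS. Stimulation as % above basal. EC50/Emax by nonlinear regression; at least four experiments in duplicate.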

[6] = biological target: Cannabinoid receptor 2 (Homo sapiens) (UniProt P34972); experiment: Activity at CB2 receptor assessed as reduction in CD203c expression in activated human basophil; format: functional
Outline: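 Human basophil-rich leukocytes from donor blood buffy coats via Ficoll-Paque. Cells pretreated with compound 1 nM to 1 µM for 30 min at 37 °C, then stimulated with anti-IgE 1 µg/mL for 30 min at 37 °C. CD203c (PE) read by flow cytometry on IgE-FITC-gated basophils. Antagonist check: SR 144528 or AM251 100 nM preincubated 30 min. Six experiments in triplicate.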

Sequence of Cannabinoid receptor 2 (P47936 whole entry): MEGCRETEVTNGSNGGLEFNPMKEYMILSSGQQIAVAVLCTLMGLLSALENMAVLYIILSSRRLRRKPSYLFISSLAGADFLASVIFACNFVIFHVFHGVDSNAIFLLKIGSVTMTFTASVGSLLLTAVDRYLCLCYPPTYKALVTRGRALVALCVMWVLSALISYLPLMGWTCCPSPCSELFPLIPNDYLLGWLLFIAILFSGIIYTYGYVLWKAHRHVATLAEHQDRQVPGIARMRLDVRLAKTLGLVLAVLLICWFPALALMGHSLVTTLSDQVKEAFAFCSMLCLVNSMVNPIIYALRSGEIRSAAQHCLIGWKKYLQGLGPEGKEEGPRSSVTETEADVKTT
Sequence of Cannabinoid receptor (Mus musculus) (P47746 whole entry, looked up): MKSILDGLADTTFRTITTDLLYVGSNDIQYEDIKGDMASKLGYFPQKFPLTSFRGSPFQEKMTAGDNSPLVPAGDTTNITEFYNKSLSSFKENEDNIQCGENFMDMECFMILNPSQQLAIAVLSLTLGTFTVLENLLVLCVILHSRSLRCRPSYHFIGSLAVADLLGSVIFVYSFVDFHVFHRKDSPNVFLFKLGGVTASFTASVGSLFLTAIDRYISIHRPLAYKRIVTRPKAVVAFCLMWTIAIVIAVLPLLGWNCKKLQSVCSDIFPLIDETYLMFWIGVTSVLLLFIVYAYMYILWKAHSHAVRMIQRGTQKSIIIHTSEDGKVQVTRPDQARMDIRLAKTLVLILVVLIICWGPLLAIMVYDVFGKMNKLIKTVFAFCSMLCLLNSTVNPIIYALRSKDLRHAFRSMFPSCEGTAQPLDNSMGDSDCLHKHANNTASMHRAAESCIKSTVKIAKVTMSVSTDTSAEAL
Sequence of Cannabinoid receptor (Mus musculus) (P47936 whole entry, looked up): as the sequence (P47936 whole entry) above
T1 sequence (P47746 whole entry): as the sequence (P47746 whole entry, looked up) above
Sequence of Cannabinoid receptor 1 (Mus musculus) (P47746 whole entry): as the sequence (P47746 whole entry, looked up) above
Sequence of Cannabinoid receptor 2 (Homo sapiens) (P34972 whole entry): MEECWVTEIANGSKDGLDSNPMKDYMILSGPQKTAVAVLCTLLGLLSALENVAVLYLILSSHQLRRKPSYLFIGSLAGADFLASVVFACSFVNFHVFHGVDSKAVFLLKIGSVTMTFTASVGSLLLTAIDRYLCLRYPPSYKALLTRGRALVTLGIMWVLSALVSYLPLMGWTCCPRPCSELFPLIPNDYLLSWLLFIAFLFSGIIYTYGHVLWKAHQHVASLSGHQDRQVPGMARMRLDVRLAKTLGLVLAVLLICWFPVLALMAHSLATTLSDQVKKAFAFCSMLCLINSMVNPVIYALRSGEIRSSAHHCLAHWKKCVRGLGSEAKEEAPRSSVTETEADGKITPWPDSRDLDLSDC

Compound	pKi (Cannabinoid receptor 1 [1])	pKi (Cannabinoid receptor 2)	Ratio Ki [2]	Activity [3]	pEC50 (Cannabinoid receptor 1 [4])	Emax [5] [%]	Activity [6]
CCCC(C)(C)c1ccc2c(c1)OC(C)(C)[C@@H]1CC=C(C)C[C@@H]21	6.34	7.19	7	–	–	–	–
Cc1ccc2c(=O)c(C(=O)NC3CCC(C)CC3)cn(Cc3ccc(F)cc3)c2n1 (stereo not given)	8.06	8.85	6	Agonist	7.57	172	–
Cc1ccc2c(=O)c(C(=O)NC3CCCCCC3)cn(Cc3ccc(F)cc3)c2n1	8.37	9.00	4.3	–	–	–	–
Cc1ccc2c(=O)c(C(=O)NC3CCCCCC3)cn(Cc3ccccc3F)c2n1	6.83	7.87	11	–	–	–	–
Cc1ccc2c(n1)N(Cc1ccccc1F)CC(C(=O)NC1CCCCC1)C2O (stereo not given)	< 6.00	< 6.00	–	–	–	–	–
Cc1ccc2c(n1)N(CCN1CCOCC1)CC(C(=O)NC1CCC(C)CC1)C2O (stereo not given)	< 6.00	< 6.00	–	–	–	–	–
Cc1ccc2c(=O)c(C(=O)NC3CCCCC3)cn(CCN3CCN(c4ccccc4)CC3)c2n1	< 6.00	< 6.00	–	–	–	–	–
CC1CCC(NC(=O)c2cn(CCN3CCOCC3)c3nc(Cl)ccc3c2=O)CC1 (stereo not given)	< 6.00	7.39	> 25	–	–	–	–
O=C(NC1CCCCC1)c1cn(Cc2ccc(F)cc2)c2ncccc2c1=O	6.42	7.89	29	–	–	–	–
Cc1ccc2c(=O)c(C(=O)NC3CCCCCC3)cn(Cc3ccccc3)c2n1	6.84	8.29	28	–	–	–	–
Cc1ccc2c(=O)c(C(=O)NC3CCC(C)CC3)cn(Cc3ccccc3F)c2n1 (stereo not given)	7.43	8.08	4	Agonist	6.86	161	–
Cc1ccc2c(=O)c(C(=O)NC3CCCC3)cn(CCN3CCOCC3)c2n1	< 6.00	7.30	> 20	–	–	–	Active
O=C(NC1CCCCC1)c1cn(Cc2ccccc2)c2nc(Cl)ccc2c1=O	6.33	7.61	19	–	–	–	–
Cc1c(C(=O)c2cccc3ccccc23)c2cccc3c2n1[C@H](CN1CCOCC1)CO3	–	–	–	–	–	187	–
O=C(NC1CCCCC1)c1cn(Cc2ccccc2)c2ncccc2c1=O	< 6.00	7.31	> 21	–	–	–	–
O=C(NC1CCCCC1)c1cn(CCN2CCOCC2)c2cc(Cl)ccc2c1=O	< 6.00	8.48	> 303	–	–	–	–
Cc1ccc2c(=O)c(C(=O)NC3CCCCC3)cn(Cc3ccccc3)c2n1	6.90	8.00	13	–	–	–	–
Cc1ccc2c(n1)N(Cc1ccccc1)CC(C(=O)NC1CCCCC1)C2O (stereo not given)	< 6.00	< 6.00	–	–	–	–	–
O=C(NC1CCCCC1)c1cn(Cc2ccc(F)cc2)c2nc(Cl)ccc2c1=O	6.31	7.67	23	–	–	–	–
CCCCC/C=C\C/C=C\C/C=C\C/C=C\CCCC(=O)NCCCl	8.41	6.92	0.03	–	–	–	–
O=C(NC1CCCCC1)c1cn(Cc2ccccc2F)c2nc(Cl)ccc2c1=O	–	7.74	–	–	–	–	–
O=C(NC1CCCCC1)c1cn(CCN2CCOCC2)c2ncccc2c1=O	< 6.00	7.17	> 15	–	–	–	–
Cc1ccc2c(=O)c(C(=O)NC3CCCCC3)cn(CCc3ccccc3)c2n1	< 6.00	7.79	> 62	–	–	–	–
O=C(NC1CCCCC1)c1cn(Cc2ccccc2)c2ccccc2c1=O	< 6.00	8.32	> 210	–	–	–	Active
COc1ccc(Cn2cc(C(=O)NC3CCCCC3)c(=O)c3ccc(C)nc32)cc1	< 6.00	7.45	> 28	–	–	–	–
